In ChEMBL document CHEMBL4342502, “Synthesis and Antichlamydial Activity of Molecules Based on Dysregulators of Cylindrical Proteases” (J Med Chem, 2020):
Calls of active or inactive are those of the source. The rule behind the calls is not given here.

Experiments:
Haemophilus influenzae = assay: Antimicrobial activity against Haemophilus influenzae H2192 assessed as bacterial growth inhibition measured after 18 to 20 hrs; assay type: functional
Neisseria meningitidis = assay: Antimicrobial activity against Neisseria meningitidis MC58 assessed as bacterial growth inhibition measured after 18 to 20 hrs; assay type: functional
Chlamydia trachomatis [1] = assay: Anti-chlamydial activity against Chlamydia trachomatis Serovar LGV-L2 infected in Hep2 cells assessed as inhibition of chlamydial inclusion at 50 ug/ml treated at 8 hrs post infection and measured at 24 hrs post-infection by immunofluorescence assay; assay type: functional, organism-based
Summary of the method: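 HEp-2 cells infected with C. trachomatis serovar L2. Compounds at 50 μg/mL added 8 hpi; inclusion number and size assessed by immunofluorescence at 24 hpi against untreated cells. Cell morphology and viability checked by phase-contrast microscopy.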

HEp-2 = assay: Toxicity in human Hep2 cells infected with Chlamydia trachomatis Serovar LGV-L2 assessed as cell morphology at 50 ug/ml treated at 8 hrs post-infection and measured at 24 hrs post-infection by phase contrast microscopy; assay type: cell-based
Summary of the method: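 HEp-2 cells grown in DMEM with 2% L-glutamine and 10% FBS at 37 °C, infected with C. trachomatis serovar L2. Compound at 50 μg/mL added 8 h post-infection, then incubated 16 h more (24 h total). Cell morphology and viability checked by phase-contrast microscopy alongside untreated infected cells.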

[2] = Half life in human liver microsomes at 1 ug/ml measured up to 60 mins by LC-MS/MS analysis; assay type: ADME, Microsome; details: microsomes, 1 h
Summary of the method: (§1)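 Human liver microsomes (1.0 mg/mL protein) in 100 mM phosphate pH 7.4 with 10 mM MgCl2 and 2 mM NADPH, preincubated 10 min at 37 °C. Reaction started with compound at 1 μg/mL. Sampled at 0, 5, 15, 20, 30, 45 and 60 min and quenched in methanol with internal standard. Controls: no NADPH (negative), testosterone (positive). Analysed by LC-MS/MS, triplicate.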

Escherichia coli [3] = assay: Antibacterial activity against Escherichia coli K12 assessed as bacterial growth inhibition at 32 ug/ml measured after 16 hrs by broth microdilution method; assay type: functional, organism-based; details: K-12
Summary of the method: (§2)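 Broth microdilution in Mueller Hinton broth, triplicate. Direct colony suspension at 1.5 x 10^8 CFU/mL diluted to ~10^5 CFU/mL. Serial dilutions made from DMSO stocks at 1 mg/mL; vancomycin positive control, blank medium negative control. Incubated 16 h at optimum temperature. MIC is the lowest concentration without visible growth at 600 nm; mean of triplicate determinations.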

Candida albicans = assay: Antifungal activity against Candida albicans ATCC 90028 assessed as fungal growth inhibition at 32 ug/ml measured after 16 hrs by broth microdilution method; assay type: functional, organism-based
Escherichia coli [4] = assay: Antibacterial activity against Escherichia coli ATCC 25922 assessed as bacterial growth inhibition at 32 ug/ml measured after 16 hrs by broth microdilution method; assay type: functional, organism-based
Acinetobacter baumannii = assay: Antibacterial activity against Acinetobacter baumannii ATCC 19606 assessed as bacterial growth inhibition at 32 ug/ml measured after 16 hrs by broth microdilution method; assay type: functional, organism-based; details: ATCC 19606 = CIP 70.34 = JCM 6841
HaCaT = assay: Cytotoxicity against immortal human HaCaT cells assessed as reduction in cell viability at 50 ug/ml after 24 hrs by CCK-8 assay; assay type: cell-based
Summary of the method: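 HeLa 229 and HaCaT cells in DMEM with 10% FBS and 1% penicillin/streptomycin, 37 °C, 5% CO2, seeded at 5000 cells/well. Next day treated with 50 μg/mL in triplicate, with matching DMSO controls. After 24 h, CCK-8 added for 2 h; corrected absorbance read at 450 nm.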

[5] = Stability of compound in mouse pre-heated plasma at 50 uM incubated up to 120 mins by HPLC-ESI/MS analysis; assay type: ADME, cell-free; details: 2 h
Summary of the method: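 Compounds from 2.5 mM DMSO stocks incubated at 50 μM final in mouse plasma diluted to 80% with PBS, preheated, 37 °C, shaking. Sampled at 0, 15, 30, 60, 90 and 120 min and quenched with cold acetonitrile. Centrifuged; supernatant analysed by HPLC-ESI-MS. Peak area reported relative to time zero. Enalapril positive control; triplicate.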

[6] = Stability of compound in human liver microsomes at 1 ug/ml measured up to 60 mins in absence of NADPH by LC-MS/MS analysis; assay type: ADME, Microsome; details: 1 h; summary of the method: as §1
Staphylococcus aureus [7] = assay: Antibacterial activity against methicillin-resistant Staphylococcus aureus ATCC 43300 assessed as bacterial growth inhibition at 32 ug/ml measured after 16 hrs by broth microdilution method; assay type: functional, organism-based
Pseudomonas aeruginosa = assay: Antibacterial activity against Pseudomonas aeruginosa ATCC 27853 assessed as bacterial growth inhibition at 32 ug/ml measured after 16 hrs by broth microdilution method; assay type: functional, organism-based
[8] = Mutagenicity in Drosophila melanogaster somatic cells assessed as frequency of clone formation in ST crosses at 0.25 to 1 mM by SMART assay; assay type: ADME; details: 1000 µM
Summary of the method: (§3)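 Drosophila SMART wing-spot assay, ST and HB crosses. Third-instar larvae (72 ± 4 h) placed on hydrated instant mashed potato medium containing compound at 0.25, 0.5 or 1.0 mM final. Negative control: water with 1% Tween-80 and 3% ethanol. Statistics by Frei and Würgler two-sided U test, P≤0.05.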

[9] = Intrinsic clearance in human liver microsomes at 1 ug/ml measured per mg protein up to 60 mins by LC-MS/MS analysis; assay type: ADME, Microsome; details: microsomes, 1 h; summary of the method: as §1
[10] = Mutagenicity in Drosophila melanogaster somatic cells assessed as frequency of clone formation in HB crosses at 0.25 to 1 mM by SMART assay; assay type: ADME; details: 1000 µM; summary of the method: as §3
Chlamydia trachomatis [11] = assay: (§4) Anti-chlamydial activity against Chlamydia trachomatis Serovar LGV-L2 infected in Hep2 cells assessed as reduction in chlamydial infectivity by measuring decrease in inclusion forming units at 50 ug/ml treated at 8 hrs post-infection and 24 hrs later re-infecting fresh Hep2 cells monolayer with infected cells and measured at 24 hrs post re-infection by immunofluorescence staining based microscopy analysis; assay type: functional, organism-based
Summary of the method: (§5)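 HEp-2 cells in DMEM with 10% FBS, infected with C. trachomatis L2 at MOI 1. Compounds added 8 hpi in triplicate; DMSO stocks at 50 mg/mL. At 24 hpi lysates collected in sucrose storage medium, frozen at −80 °C, and used to infect fresh HEp-2 monolayers in 10-fold dilutions. After 24 h, stained with goat anti-MOMP and Alexa488 secondary. Inclusions counted in 15 fields at 20x; IFU = mean count per field corrected for dilution.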

[12] = Toxicity in Drosophila melanogaster assessed as survival rate at 0.25 to 1 mM; details: 1000 µM
Summary of the method: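 Drosophila SMART assay using third-instar larvae (72 ± 4 h) from ST and HB crosses. Larvae exposed in hydrated instant mashed-potato medium at 0.25, 0.5 and 1.0 mM final. Vehicle control: water with 1% Tween-80 and 3% ethanol. Survival of treated groups compared statistically with the vehicle control.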

Cryptococcus neoformans = assay: Antifungal activity against Cryptococcus neoformans var. grubii H99 ATCC […] as fungal growth inhibition at 32 ug/ml measured after 16 hrs by broth microdilution method; assay type: functional, organism-based; details: var. grubii H99 ATCC 208821
Klebsiella pneumoniae = assay: Antibacterial activity against Klebsiella pneumoniae ATCC 700603 assessed as bacterial growth inhibition at 32 ug/ml measured after 16 hrs by broth microdilution method; assay type: functional, organism-based
[13] = Drug metabolism in human liver microsomes assessed as amount of drug modified at 1 ug/ml […] in presence of NADPH by LC-MS/MS analysis; assay type: ADME, Microsome; details: read-out: Drug metabolism
[14] = Stability of the compound in simulated gastric fluid at 50 uM and pH 1.2 at 37 degree C measured up to 120 mins by HPLC-ESI/MS analysis; details: simulated gi fluid, pH 1.2, 2 h
HeLa 229 = assay: Cytotoxicity against human HeLa 229 cells assessed as cell viability at 50 ug/ml after 24 hrs by CCK-8 assay relative to control; assay type: cell-based; details: hela 229, 24 h
Summary of the method: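 HeLa 229 cells kept in DMEM with 10% FBS and 1% penicillin/streptomycin at 37 °C, 5% CO2. Seeded at 5000 cells/well and dosed next day at 50 μg/mL in triplicate for 24 h, against DMSO-matched controls. CCK-8 reagent added for 2 h, then corrected absorbance read at 450 nm.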

Staphylococcus aureus [15] = assay: Antibacterial activity against Staphylococcus aureus JE2 assessed as bacterial growth inhibition at 32 ug/ml measured after 16 hrs by broth microdilution method; assay type: functional, organism-based; summary of the method: as §2
[16] = Hepatic intrinsic clearance in human liver microsomes at 1 ug/ml measured per kg body weight up to 60 mins by LC-MS/MS analysis; assay type: ADME, Microsome; details: 1 h
Chlamydia trachomatis [17] = assay: as §4, with “inclusion growth” for “infectivity”, “appearance of small and irregular inclusions” for “decrease in inclusion forming units”, “3” for “50”; assay type: functional, organism-based; summary of the method: as §5
Chlamydia trachomatis [18] = assay: Anti-Chlamydial activity against Chlamydia trachomatis Serovar LGV-L2 infected in Hep2 cells assessed as reduction in size and number of chlamydial inclusion at 50 ug/ml treated at 8 hrs post-infection and 24 hrs later re-infecting fresh Hep2 cells monolayer with infected cells and measured at 24 hrs post re-infection by immunofluorescence staining based microscopy analysis; assay type: functional, organism-based; summary of the method: as §5

## CC(C)(C(=O)NCCSc1ccccc1Cl)S(=O)(=O)c1ccc(C(F)(F)F)cn1
Haemophilus influenzae
  Activity: 32 µg/mL
Neisseria meningitidis
  Activity: 64 µg/mL
Chlamydia trachomatis [1]
  inhibition: Active

## CC(C)(Sc1ccc(C(F)(F)F)cn1)C(=O)NCCCc1ccccc1
HEp-2
  Activity: Toxic

## CC(C)(C(=O)NCCOc1ccccc1)S(=O)(=O)c1ccc(C(F)(F)F)cc1
[2]
  t1/2: 2.98 min
Escherichia coli [3]
  inhibition: inactive
Candida albicans
  inhibition: inactive
Escherichia coli [4]
  inhibition: inactive
Acinetobacter baumannii
  inhibition: inactive
HaCaT
  Activity: Non-Toxic
[5]
  Stability: Stable
[6]
  Stability: Stable
Staphylococcus aureus [7]
  inhibition: inactive
Pseudomonas aeruginosa
  inhibition: inactive
[8]
  Activity: Non-Toxic
[9]
  microsomal intrinsic clearance: 233.77 µL/min
[10]
  Activity: Non-Toxic
Chlamydia trachomatis [1]
  inhibition: Active
Chlamydia trachomatis [11]
  inhibition: Active
[12]
  Activity: Non-Toxic
Cryptococcus neoformans
  inhibition: inactive
Klebsiella pneumoniae
  inhibition: inactive
[13]
  metabolised at 10 min, 1 ug/ml: 90%
[14]
  Stability: Stable
HeLa 229
  Activity: < 65%
Staphylococcus aureus [15]
  inhibition: inactive
[16]
  CLH: 1840 mL/min/kg

## CC1(C)S[C@@H]2[C@H](NC(=O)Cc3ccccc3)C(=O)N2[C@H]1C(=O)O
Chlamydia trachomatis [17]
  inhibition: Active

## CC(C)(C(=O)NCCCc1ccccc1)S(=O)(=O)c1ccc(C(F)(F)F)cn1
Haemophilus influenzae
  Activity: 8 µg/mL
Chlamydia trachomatis [18]
  inhibition: Active
Neisseria meningitidis
  Activity: 16 µg/mL
Chlamydia trachomatis [11]
  inhibition: Active
